IDH1 R132H inh – blocks human IDH1 R132H reductase activity | AID 624101 | diaphorase/resazurin fluorescence, 60 min | 70,000 compounds, 0.18% hits | inhibition, % at 10 µM; in the data active means inhibition above about 34%; inconclusive means no clear call, values can overlap the other calls; inactive means below about 11%;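 further: 0% = DMSO and 100% = no enzyme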
Pf Dd2 growth – P. falciparum Dd2 growth inhibition. activity change, % at 10 µM. SYBR Green, 72 h; active compounds read low. AID 1159554. 94,000 compounds, 2.3% hits; in the data active means activity change below about -80%; inconclusive means no clear call, values can overlap the other calls
T cruzi growth-1 – blocks T. cruzi growth in NIH3T3 culture; T. cruzi beta-gal in NIH3T3, GalScreen luminescence, 90 h; 77,000 compounds, 5.9% hits; inhibition, % at 8.34 µM;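 active means mean inhibition above about 93%, with at least 55% of replicates each passing it, limit read from the data, passing the limit was not always enough; inconclusive means only one of those two conditions holds; inactive means neither condition holds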
GASC1 inh – inhibitors of human demethylase GASC-1 KDM4C | AID 720574 | Q9H3R0 | 96,000 compounds, 0.15% hits | inhibition, % at 12.5 µM | GST-KDM4C 2-372, H3K9me3 peptide, LANCE TR-FRET;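 active means mean replicate inhibition above about 25%, with at least 55% of replicates also reaching it, limit read from the data, passing the limit was not always enough; inconclusive means only one of those two conditions met; inactive means neither condition met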
Target sequence (Q9H3R0 2-372 limits assumed): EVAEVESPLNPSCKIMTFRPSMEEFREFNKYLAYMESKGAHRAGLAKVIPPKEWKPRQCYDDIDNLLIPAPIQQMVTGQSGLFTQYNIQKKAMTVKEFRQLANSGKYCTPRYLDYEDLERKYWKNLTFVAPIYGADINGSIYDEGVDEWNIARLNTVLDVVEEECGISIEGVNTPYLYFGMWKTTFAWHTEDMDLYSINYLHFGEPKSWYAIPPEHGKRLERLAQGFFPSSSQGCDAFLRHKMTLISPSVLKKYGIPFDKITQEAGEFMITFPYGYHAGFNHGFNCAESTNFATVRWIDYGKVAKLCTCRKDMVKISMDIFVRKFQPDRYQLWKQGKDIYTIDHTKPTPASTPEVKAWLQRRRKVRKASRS
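Material: GST-tagged GASC-1 (JMJD2C) catalytic fragment, aa 2-372. Input: enzyme final amount 10 nM. Medium: HEPES buffer, pH 7.5, plus ascorbate. Reagent: H3K9me3 peptide substrate, Fe(II), 2-oxoglutarate. Doses: single dose. Times: reaction 30 min RT, detection step 1 h RT. Measured by: LANCE TR-FRET. Evaluation: Fall in 671/618 emission ratio as inhibition.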
T cruzi growth-2 – inhibitors of T. cruzi proliferation; 5,600 compounds, 72% hits; shares compounds with T cruzi growth-1; inhibition, % at 8.35 µM; T. cruzi beta-gal in NIH3T3, GalScreen luminescence, 90 h;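 active means mean replicate inhibition above about 95% and at least 55% of replicates individually reaching it, limit read from the data; inconclusive means only one of the two criteria is met; inactive means neither criterion is met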
T cruzi growth-3 – Trypanosoma cruzi proliferation inhibition; shares compounds with T cruzi growth-1; 5,600 compounds, 21% hits; inhibition, % at 2.09 µM; T. cruzi beta-gal in NIH3T3, GalScreen luminescence, 90 h;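 active means mean inhibition above about 95%, with at least 55% of replicates also reaching it, limit read from the data; inconclusive means meets just one of the two conditions; inactive means meets neither condition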;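 further: plate controls were neutral control median for no effect and positive control median for full effect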
NIH3T3 tox – kills mouse NIH/3T3 fibroblasts | shares compounds with T cruzi growth-1 | NIH/3T3 viability, CellTiter-Glo ATP luminescence, 90 h | cytotoxicity (signal decrease), % at 8.35 µM | 5,600 compounds, 14% hits;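 active means mean signal decrease across replicates above about 35% based on untreated-well scatter, with enough replicates individually passing, limit read from the data; inconclusive means no rule stated though some were filed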;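 further: 0% = median of neutral control wells and 100% = median of positive control wells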
3T3 cytotox 2 – kills mouse NIH/3T3 fibroblasts; shares compounds with T cruzi growth-1; 5,600 compounds, 56% hits; NIH/3T3 viability, CellTiter-Glo ATP luminescence, 90 h; inhibition, % at 24.9 µM; AID 651744;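 active means mean loss of cell viability signal at or above a set limit, and enough replicates individually reaching it; inconclusive means meets only the mean limit or only the replicate share; inactive means meets neither condition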;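 further: 0% = median of neutral control wells and 100% = median of positive control wells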
Active calls of the source: *; u = inconclusive; x = not tested or not shown; ! = not confirmed by another sample. Compounds with a hit are over-represented: about 5.9% of the library has one in this group of screens.

SMILES	IDH1 R132H inh	Pf Dd2 growth	T cruzi growth-1	GASC1 inh	T cruzi growth-2	T cruzi growth-3	NIH3T3 tox	3T3 cytotox 2
O=C(Nc1ccccc1)N1CCCCN2[C@H](C1)[C@H](c1ccc(-c3ccncc3)cc1)[C@@H]2CO	x	25	63	1	x	x	x	x
CCCNC(=O)N(C)C[C@@H]1Oc2cc(-c3ccncc3)ccc2S(=O)(=O)N([C@@H](C)CO)C[C@H]1C	1	38	111*	1	97*	85	2	10
CCN(C[C@H]1[C@H](c2ccc(-c3ccccc3)cc2)[C@H](CO)N1C(C)=O)C(C)=O	x	3	106*	0	-23	-67	-2	-2
COc1ccccc1C#Cc1ccc([C@@H]2[C@@H](CO)N3CCCCN(CCC(F)(F)F)C[C@H]23)cc1	x	-82*	105*	1	91	110*	98*	104*
CS(=O)(=O)N(CC(=O)Nc1ccc(F)cc1F)c1ccc2c(c1)OCCO2	0	x	x	x	x	x	x	x
Cc1ccccc1S(=O)(=O)N1CCCCN2[C@H](C1)[C@@H](c1ccc(-c3cncnc3)cc1)[C@@H]2CO	x	-10	78	-4	x	x	x	x
C[C@@H]1CN([C@H](C)CO)C(=O)c2cc(NC(=O)Nc3ccc(F)cc3)ccc2O[C@@H](C)CCCCO[C@H]1CN(C)S(=O)(=O)c1cccs1	x	-72	33	0	x	x	x	x
C[C@H]1CN([C@@H](C)CO)C(=O)c2cccc(NC(=O)NC3CCCCC3)c2O[C@H]1CN(C)Cc1ccc(C(=O)Nc2ccccc2N)cc1	x	-74	u	1	101*	u	-16	u
COc1ccc(NC(=O)CC2NCCNC2=O)cc1 (stereo not given)	0	x	x	x	x	x	x	x
COc1cccc(-c2ccc3c(c2)[C@@H]2[C@@H](CCN2C(=O)C2CC2)[C@@H](CO)N3)c1	x	-65	x	-4	x	x	x	x
CC(C)C#Cc1ccc([C@H]2[C@@H](CO)N3CCCCN(S(=O)(=O)Cc4ccccc4)C[C@@H]23)cc1	x	5	109*	1	108*	65	27	12
C=C1CC[C@@]2(OC1)O[C@H]1CC3[C@@H]4CC=C5C[C@H](O[C@@H]6OC[C@H](O)[C@H](O)[C@H]6O[C@@H]6O[C@@H](C)[C@H](O)[C@@H](O)[C@H]6O)C[C@@H](O)[C@]5(C)C4CC[C@]3(C)[C@H]1[C@@H]2C (stereo not given in full)	0	x	x	x	x	x	x	x
O=C(C1CCCC1)N1CCCCN2[C@@H](CO)[C@@H](c3ccc(-c4ccncc4)cc3)[C@@H]2C1	x	12	49	x	x	x	x	x
O=C(Cn1cc(C(=O)c2ccccc2)c2ccccc21)Nc1ccc(Cl)cc1	0	x	x	x	x	x	x	x
COc1ccc(S(=O)(=O)N(C)CC(=O)Nc2ccccc2F)cc1C	0	x	x	x	x	x	x	x
Cc1ccc(S(=O)(=O)N(C)C[C@@H]2OCCCC[C@H](C)Oc3ccc(NC(=O)Nc4ccc5c(c4)OCO5)cc3C(=O)N([C@H](C)CO)C[C@H]2C)cc1	4	-75	x	-1	x	x	x	x
Cc1cc(C)nc(N(C#N)CC(=O)N2c3ccccc3CCc3ccccc32)n1	2	x	x	x	x	x	x	x
C[C@H]1CN([C@@H](C)CO)C(=O)Cc2cc(NS(=O)(=O)c3ccc(F)cc3)ccc2O[C@H]1CN(C)Cc1ccccc1	-2	-42	100*	0	99*	24	-8	28
CC(=O)Nc1c(O)nc(SCC(=O)N(c2ccccc2)c2ccccc2)[nH]c1=O	0	x	x	x	x	x	x	x
C[C@@H]1CN([C@H](C)CO)S(=O)(=O)c2ccc(C#Cc3ccccc3)cc2O[C@H]1CN(C)C(=O)Nc1ccc2c(c1)OCO2	x	-71	92*	0	108*	96*!	16	32*
C[C@H]1CN([C@@H](C)CO)C(=O)c2cc(C#Cc3ccccc3)cnc2O[C@H]1CN(C)S(=O)(=O)c1ccccc1F	-1	-59	85	x	x	x	x	x
Cc1ccc(S(=O)(=O)N2C[C@H](O)COC[C@@H]3O[C@@H](CC(=O)N[C@@H]4CCN(Cc5ccccc5)C4)CC[C@H]32)cc1	x	-25	13	1	x	x	x	x
C[C@H](O)C#Cc1ccc2c(c1)O[C@@H](CN(C)Cc1ccc(-c3ccccc3)cc1)[C@H](C)CN([C@@H](C)CO)S2(=O)=O	-1	-45	113*!	-3	101*	99*	114*	108*
CC(C)CC#Cc1cnc2c(c1)C(=O)N([C@H](C)CO)C[C@H](C)[C@@H](CN(C)Cc1ccccc1F)O2	-2	-29	103*	1	111*	79	8	103*
COC(=O)CSc1nc(N(C)C)nc(N(C)C)n1	0	x	x	x	x	x	x	x
O=C(CC1CC1)N1CC[C@H]2[C@H](CO)Nc3ccc(-c4ccc(F)cc4)cc3[C@H]21	x	25	107*	-1	108*	103*	-18	17
COc1ccccc1-c1ccc([C@H]2[C@@H](CO)N(C(=O)C3CCC3)[C@H]2C#N)cc1	0	30	99*	-1	30	-26	12	-6
CCCN(C)C[C@H]1Oc2cc(C#Cc3cccc(F)c3)ccc2S(=O)(=O)N([C@@H](C)CO)C[C@H]1C	-1	x	108*	-1	102*	46	29	103*
CC(C)C#Cc1ccc2c(c1)O[C@H](CN(C)Cc1ccccn1)[C@@H](C)CN([C@@H](C)CO)S2(=O)=O	x	-60	u	x	107*	79	0	78*

Bioassay records deposited in PubChem BioAssay by Broad Institute.
